Experimental data from ChEMBL document CHEMBL5678805, “Intermittent administration of MEK inhibitor GDC-0973 plus PI3K inhibitor GDC-0941 triggers robust apoptosis and tumor growth inhibition” (Cancer Res, 2012).
The source made the active and inactive calls. The calls are words filed in the database; no cut-off is given here.

Columns and labels:
A-375 = assay: Antitumor activity against human A-375 cells harboring BRAF V600E/CDKN2A E61 mutant xenografted in mouse assessed as tumor growth inhibition at 10 mg/kg, po; type: functional; conditions: A-375, read-out: TGI
Outline: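 Mice carrying human tumor xenografts dosed orally once daily for 21 consecutive days. Tumor volume measured by calipers as (L×W×W)/2. %TGI = 100×[1 − AUC(treatment/day)/AUC(vehicle/day)], using the area under the fitted growth curve relative to vehicle.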

A2058 [1] = assay: Antitumor activity against human A2058 cells xenografted in mouse assessed as tumor growth inhibition at 6 mg/kg, po administered once a day for 21 days; type: functional; conditions: A2058, 504 h, time 21 day, read-out: TGI
Outline: (§1)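 Human tumor xenografts in mice. Drugs given orally, as single agents or combined with the PI3K inhibitor. Schedules were daily (QD) or every third day (Q3D) over 21 days. Tumor volume was measured by caliper as (L×W×W)/2. %TGI = 100×[1 − AUC(treatment/d)/AUC(vehicle/d)] from fitted growth curves, with group means. Tumor lysates were immunoblotted for pS6.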

[2] = target: Serine/threonine-protein kinase PAK 2 (Homo sapiens, UniProt Q13177); assay: Inhibition of PAK2 (unknown origin)
MOLM-13 = assay: Antitumor activity against human MOLM-13 cells harboring FLT3 Y599_D600insFDFREYE and c-Cbl E366_Q409del mutant xenografted in mouse assessed as tumor growth inhibition at 10 mg/kg, po; type: functional; conditions: read-out: TGI
Outline: (§2)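 Human tumor xenografts in mice were dosed orally at the indicated mg/kg. Tumor volume was measured with calipers as (L×W×W)/2. %TGI = 100 × [1 − (AUC treatment/d)/(AUC vehicle/d)], using the area under the fitted tumor-growth curve per day for each dose group relative to vehicle.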

NCI-H2122 [3] = assay: Antitumor activity against human NCI-H2122 cells xenografted in mouse assessed as tumor growth inhibition at 15 mg/kg, po administered every third day for 21 days; type: functional; conditions: NCI-H2122, 504 h, time 21 day, read-out: TGI
Outline: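 Dosing was oral, every third day (Q3D) across 21 days, with single agents or the MEK plus PI3K combination in NCI-H2122 xenograft mice. Tumor volume was calculated as (L×W×W)/2 from caliper measurements. %TGI was derived from fitted-curve AUC per day relative to vehicle, with body weight monitored.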

Ephrin type-B receptor 4 = Ephrin type-B receptor 4 (Homo sapiens, UniProt P54760); assay: Inhibition of EphB4 (unknown origin)
[4] = Antitumor activity against human MOLM16 cells harboring FLT3 T227M mutant xenografted in mouse assessed as tumor growth inhibition at 5 mg/kg, po; type: functional, MOLM-16; conditions: read-out: TGI; outline: as §2
NCI-H2122 [5] = assay: Antiproliferative activity against human NCI-H2122 cells assessed as reduction in cell viability incubated for 96 hrs in presence of 4-(2-(1H-indazol-4-yl)-6-((4-(methylsulfonyl)piperazin-1-yl)methyl)thieno[3,2-d]pyrimidin-4-yl)morpholine; type: functional, cell-based
A2058 [6] = assay: Antitumor activity against human A2058 cells harboring BRAF V600E/PTEN deletion mutant xenografted in mouse assessed as increase in Bims level at 15 mg/kg, po administered every third day for 21 days and measured after 8 hrs post dose in presence of 4-(2-(1H-indazol-4-yl)-6-((4-(methylsulfonyl)piperazin-1-yl)methyl)thieno[3,2-d]pyrimidin-4-yl)morpholine by Western blot analysis; type: functional, organism-based; conditions: time 512.0 hrs
[7] = target: Protein kinase C alpha type (Homo sapiens, UniProt P17252); assay: Inhibition of PKC alpha (unknown origin)
[8] = Antitumor activity against human A375.X1 cells xenografted in mouse assessed as tumor growth inhibition at 20 mg/kg, po administered every third day for 21 days; type: functional; conditions: A375.X1, 504 h, time 21 day, read-out: TGI; outline: as §1
Hs 695T = assay: Antiproliferative activity against human Hs 695T cells assessed reduction in cell viability incubated for 4 days in presence of 4-(2-(1H-indazol-4-yl)-6-((4-(methylsulfonyl)piperazin-1-yl)methyl)thieno[3,2-d]pyrimidin-4-yl)morpholine by celltiter-glo assay; type: functional; conditions: time 4 day
Outline: (§3)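 4-day CellTiter-Glo viability read-out on melanoma lines, cells exposed to increasing concentrations of each inhibitor alone and in combination.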

NCI-H69 = assay: Antitumor activity against human NCI-H69 cells harboring RBI E748/PK3CA G106_R108/TP53 E171 mutant xenografted in mouse assessed as tumor growth inhibition at 5 mg/kg, po; type: functional; conditions: read-out: TGI; outline: as §2
[9] = target: Serine/threonine-protein kinase 10 (Homo sapiens, UniProt O94804); assay: Inhibition of LOK (unknown origin)
A549 = assay: Antitumor activity against human A549 cells harboring KRAS G12S/LKB1Q37/SMARCA4 Q729/CDKN2A mutant xenografted in mouse assessed as tumor growth inhibition at 10 mg/kg, po; type: functional; conditions: read-out: TGI
Outline: (§4)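 Single-agent dose ranging in human tumor xenograft mice at 2.5, 5 or 10 mg/kg oral. Tumor volume was measured by caliper as (L×W×W)/2. %TGI = 100×[1 − AUC(treatment/d)/AUC(vehicle/d)] from the fitted growth curve per dose group, relative to vehicle.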

[10] = Antitumor activity against human A375.X1 cells xenografted in mouse assessed as tumor growth inhibition at 20 mg/kg, po administered every third day for 21 days in presence of 4-(2-(1H-indazol-4-yl)-6-((4-(methylsulfonyl)piperazin-1-yl)methyl)thieno[3,2-d]pyrimidin-4-yl)morpholine; type: functional; conditions: A375.X1, 504 h, time 21 day, read-out: TGI; outline: as §1
Malme-3M = assay: Antiproliferative activity against human Malme-3M cells assessed reduction in cell viability incubated for 4 days in presence of 4-(2-(1H-indazol-4-yl)-6-((4-(methylsulfonyl)piperazin-1-yl)methyl)thieno[3,2-d]pyrimidin-4-yl)morpholine by celltiter-glo assay; type: functional; conditions: time 4 day; outline: as §3
Calu-6 = assay: Antitumor activity against human Calu-6 cells harboring KRAS Q61K and TP53 R196 mutant xenografted in mouse assessed as tumor growth inhibition at 5 mg/kg, po; type: functional; conditions: read-out: TGI; outline: as §4
888-mel = assay: Antiproliferative activity against human 888-mel cells harboring BRAF V600E mutant assessed as reduction in cell viability incubated for 96 hrs in presence of 4-(2-(1H-indazol-4-yl)-6-((4-(methylsulfonyl)piperazin-1-yl)methyl)thieno[3,2-d]pyrimidin-4-yl)morpholine; type: functional, cell-based
[11] = Antitumor activity against human A375.X1 cells harboring BRAF V600E/CDKN2A E61 mutant xenografted in mouse assessed as tumor growth inhibition at 10 mg/kg, po; type: functional; conditions: A375.X1, read-out: TGI; outline: as §4
A375.X1 = assay: Antitumor activity against human A375.X1 cells xenografted in po dosed mouse assessed as reduction in ERK phosphorylation administered for 3 days and measured at 2 to 24 hrs by Western blot analysis; type: functional, organism-based; conditions: dose 1-10 mg/kg, time 74-96 hrs
Outline: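 A375.X1 xenograft mice were dosed orally at 1, 3, 5 or 10 mg/kg once daily for 3 days. Tumors were collected 2, 8 and 24 h after the last dose, pulverized frozen and resolved by 4–12% SDS-PAGE. p-ERK1/2 and t-ERK1/2 were measured by Western blot and quantified by band intensity, relative to vehicle-treated mice (0 h).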

SK-MEL-28 = assay: Antiproliferative activity against human SK-MEL-28 cells assessed reduction in cell viability incubated for 4 days in presence of 4-(2-(1H-indazol-4-yl)-6-((4-(methylsulfonyl)piperazin-1-yl)methyl)thieno[3,2-d]pyrimidin-4-yl)morpholine by celltiter-glo assay; type: functional; conditions: time 4 day; outline: as §3

Serine/threonine-protein kinase PAK 2, sequence (Q13177 whole entry): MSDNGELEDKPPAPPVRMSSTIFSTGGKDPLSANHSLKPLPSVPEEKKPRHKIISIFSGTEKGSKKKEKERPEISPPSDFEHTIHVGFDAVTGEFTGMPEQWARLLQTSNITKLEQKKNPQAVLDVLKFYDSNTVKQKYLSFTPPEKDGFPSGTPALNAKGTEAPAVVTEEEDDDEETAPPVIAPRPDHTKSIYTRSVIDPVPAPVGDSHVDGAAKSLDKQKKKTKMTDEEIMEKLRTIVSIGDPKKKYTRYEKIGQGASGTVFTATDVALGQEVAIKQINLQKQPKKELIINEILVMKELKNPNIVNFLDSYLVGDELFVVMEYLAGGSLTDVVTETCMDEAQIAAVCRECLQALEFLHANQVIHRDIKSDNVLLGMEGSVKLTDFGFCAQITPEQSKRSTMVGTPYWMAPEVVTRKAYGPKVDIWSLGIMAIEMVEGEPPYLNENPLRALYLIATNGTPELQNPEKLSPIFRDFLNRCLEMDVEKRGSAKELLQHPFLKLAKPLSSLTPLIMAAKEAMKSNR
Serine/threonine-protein kinase 10, sequence (O94804 whole entry): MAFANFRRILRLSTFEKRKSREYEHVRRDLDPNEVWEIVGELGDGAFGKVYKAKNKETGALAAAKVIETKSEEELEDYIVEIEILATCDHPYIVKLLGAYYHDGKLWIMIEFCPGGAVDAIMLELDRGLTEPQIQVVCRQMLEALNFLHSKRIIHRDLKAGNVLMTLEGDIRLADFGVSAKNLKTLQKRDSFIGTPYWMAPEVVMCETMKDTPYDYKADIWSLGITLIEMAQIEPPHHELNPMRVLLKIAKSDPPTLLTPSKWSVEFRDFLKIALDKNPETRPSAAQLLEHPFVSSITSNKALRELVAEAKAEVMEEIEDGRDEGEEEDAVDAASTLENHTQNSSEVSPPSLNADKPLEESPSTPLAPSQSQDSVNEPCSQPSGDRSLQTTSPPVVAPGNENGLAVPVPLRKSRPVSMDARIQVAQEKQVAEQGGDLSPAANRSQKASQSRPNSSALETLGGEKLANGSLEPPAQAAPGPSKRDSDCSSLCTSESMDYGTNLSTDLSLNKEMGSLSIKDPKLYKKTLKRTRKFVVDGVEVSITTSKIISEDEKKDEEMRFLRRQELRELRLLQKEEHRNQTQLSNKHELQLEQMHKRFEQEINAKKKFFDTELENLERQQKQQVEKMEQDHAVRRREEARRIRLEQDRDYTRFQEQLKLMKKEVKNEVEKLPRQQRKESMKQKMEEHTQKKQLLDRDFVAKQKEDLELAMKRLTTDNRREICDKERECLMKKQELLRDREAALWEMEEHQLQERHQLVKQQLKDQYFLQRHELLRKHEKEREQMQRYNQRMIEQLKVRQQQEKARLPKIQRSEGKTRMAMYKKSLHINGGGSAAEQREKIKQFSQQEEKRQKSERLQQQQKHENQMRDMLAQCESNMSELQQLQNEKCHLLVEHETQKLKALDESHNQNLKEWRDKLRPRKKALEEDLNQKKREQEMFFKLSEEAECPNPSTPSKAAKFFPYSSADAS
Ephrin type-B receptor 4, sequence (P54760 whole entry): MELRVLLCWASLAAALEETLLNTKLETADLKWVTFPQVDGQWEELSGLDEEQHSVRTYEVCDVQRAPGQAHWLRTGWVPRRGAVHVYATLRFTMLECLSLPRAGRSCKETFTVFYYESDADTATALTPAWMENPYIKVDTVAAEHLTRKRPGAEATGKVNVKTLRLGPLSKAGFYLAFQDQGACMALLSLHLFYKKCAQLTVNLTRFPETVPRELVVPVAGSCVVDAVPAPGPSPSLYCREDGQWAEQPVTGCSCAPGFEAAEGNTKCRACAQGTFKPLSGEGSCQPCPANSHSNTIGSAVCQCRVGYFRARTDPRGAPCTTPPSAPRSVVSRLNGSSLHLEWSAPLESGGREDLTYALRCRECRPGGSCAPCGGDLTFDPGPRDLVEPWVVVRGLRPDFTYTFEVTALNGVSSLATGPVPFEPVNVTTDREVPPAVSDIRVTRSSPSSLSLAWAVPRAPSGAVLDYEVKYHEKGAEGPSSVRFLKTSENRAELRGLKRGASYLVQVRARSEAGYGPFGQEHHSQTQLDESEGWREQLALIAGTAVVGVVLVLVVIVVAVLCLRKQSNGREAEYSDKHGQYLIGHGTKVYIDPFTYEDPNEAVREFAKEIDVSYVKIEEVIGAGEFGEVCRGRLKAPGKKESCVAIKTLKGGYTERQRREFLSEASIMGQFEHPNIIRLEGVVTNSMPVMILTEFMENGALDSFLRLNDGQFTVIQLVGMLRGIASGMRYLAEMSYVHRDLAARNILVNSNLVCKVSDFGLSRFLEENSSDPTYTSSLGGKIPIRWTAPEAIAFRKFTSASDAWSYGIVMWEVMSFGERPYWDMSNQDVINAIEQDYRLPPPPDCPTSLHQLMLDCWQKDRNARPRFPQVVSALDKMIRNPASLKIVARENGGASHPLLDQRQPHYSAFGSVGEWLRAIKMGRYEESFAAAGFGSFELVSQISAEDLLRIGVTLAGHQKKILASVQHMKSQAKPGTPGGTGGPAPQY

- IC50 [2]: > 10 µM
- IC50 (Ephrin type-B receptor 4): > 10 µM
- IC50 [7]: > 10 µM
- IC50 [9]: > 10 µM
SMILES: O=C(c1ccc(F)c(F)c1Nc1ccc(I)cc1F)N1CC(O)([C@@H]2CCCCN2)C1 [COBIMETINIB]
- inhibition in vivo at 10 mg/kg (A-375): 122%
- inhibition in vivo at 6 mg/kg (A2058 [1]): 44%
- inhibition in vivo at 10 mg/kg (MOLM-13): 36%
- inhibition in vivo at 15 mg/kg (NCI-H2122 [3]): 71%
- inhibition in vivo at 5 mg/kg [4]: 30%
- Activity (NCI-H2122 [5]): inactive
- Activity (A2058 [6]): Active
- inhibition in vivo at 20 mg/kg [8]: 94%
- Activity (Hs 695T): 60%
- inhibition in vivo at 5 mg/kg (NCI-H69): 21%
- inhibition in vivo at 10 mg/kg (A549): 108%
- inhibition in vivo at 20 mg/kg [10]: 118%
- Activity (Malme-3M): 60%
- inhibition in vivo at 5 mg/kg (Calu-6): 80%
- Activity (888-mel): inactive
- inhibition in vivo at 10 mg/kg [11]: 104%
- Activity (A375.X1): Dose-Dependent Effect
- Activity (SK-MEL-28): 60%
